Experimental data published in article PMC4303589 (Molecular and cellular biochemistry, 2014).

Biological target: T1, SvAS (fused anthranilate synthase, SvTrpEG) (Streptomyces venezuelae, UniProt O30589)
T1 sequence (O30589 1-623): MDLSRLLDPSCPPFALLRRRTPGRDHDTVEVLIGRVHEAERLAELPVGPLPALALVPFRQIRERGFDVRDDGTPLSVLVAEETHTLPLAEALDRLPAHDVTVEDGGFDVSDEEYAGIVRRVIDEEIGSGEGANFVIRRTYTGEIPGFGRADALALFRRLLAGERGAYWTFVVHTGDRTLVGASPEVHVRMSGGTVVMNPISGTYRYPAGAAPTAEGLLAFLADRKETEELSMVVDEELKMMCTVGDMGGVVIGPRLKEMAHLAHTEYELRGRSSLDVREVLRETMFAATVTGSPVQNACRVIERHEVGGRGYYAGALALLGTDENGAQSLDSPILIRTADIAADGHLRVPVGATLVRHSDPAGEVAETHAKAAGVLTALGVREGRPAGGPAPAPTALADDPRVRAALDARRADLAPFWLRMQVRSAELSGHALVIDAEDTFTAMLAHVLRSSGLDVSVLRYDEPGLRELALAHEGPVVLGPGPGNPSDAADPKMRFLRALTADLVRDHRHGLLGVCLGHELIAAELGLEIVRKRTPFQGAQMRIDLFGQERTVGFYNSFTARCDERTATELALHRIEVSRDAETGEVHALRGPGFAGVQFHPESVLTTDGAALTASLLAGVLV
Format: biochemical
Summary of the method: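 His-tagged SvAS expressed in E. coli BL21(DE3)pLysS and purified on Ni-NTA. Assays at 30°C in 50 mM Tricine pH 7.5 with 12.5 mM MgCl2, 10 μg enzyme, 20 mM glutamine (saturating), 0.39–100 μM chorismate, and 2.5, 5, 10 or 20 μM test compound. Anthranilate fluorescence (ex 315/em 395 nm) converted via standard curve. Lineweaver-Burk plot assigned inhibition type; Ki from fit to that equation.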

N[C@@H](Cc1c[nH]c2ccccc12)C(=O)O [tryptophan]
Ki: 11.1 ± 0.1 µM
